# Hits are enriched below; roughly 8.4% of the tested compounds scored in any of these assays.
# Ecoli tolC = E. coli tolC mutant growth inhibition | E. coli BW25113 tolC mutant growth, OD615 | growth inhibition, % at 10 µM (by protocol) | 65,000 compounds, 2.2% hits;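 active means growth inhibition at or above a cutoff equal to the mean over every tested compound plus 3 SD, cut at about 60% in these data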;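 further: growth measured after 20 h incubation at 37 °C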
#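 Assay system: tolC-deleted E. coli BW25113. Medium: kanamycin-containing LB broth (50 µg/mL). Dosing: 10 µM final, single dose. Timing: bacterial growth with compound for 20 h at 37 °C. Detection: A615 absorbance measurement. Read-out basis: growth inhibition in percent.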
# E coli WT exp = E. coli BW25113 growth inhibition, expanded screen. OD600 absorbance. 98,000 compounds, 0.15% hits. growth inhibition, % at 100 µM;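 active means growth inhibition above about 50% at one test dose, limit read from the data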;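 further: growth measured after 20 h incubation at 37 °C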
# PostGolgi yeast = growth inhibition of a yeast mutant, post-Golgi transport screen; post-Golgi transport phenotypic cell assay; AID 739; 98,000 compounds, 0.9% hits; inhibition, % at 10 µM;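 further: yeast cells grown in 1536-well plates; yeast grown about 18 h at 30C before absorbance read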
# PostGolgi ctrl = yeast control strain growth, post-Golgi counter-screen. inhibition, % at 10 µM. AID 738. efflux-deficient yeast background strain, growth absorbance A615, 16 h. 98,000 compounds, 5% hits
# Cav32 inh = blocks human Cav3.2 T-type calcium channel; O95180; Cav3.2-expressing cells, Fluo-4 calcium fluorescence FDSS; active compounds read low; B-score at 10 µM; 100,000 compounds, 4% hits;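 active means single-dose well whose peak fluorescence ratio is a statistical outlier from its plate by either plate-standardised score or position-corrected B-score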
# * marks the source's active call; other numbers are inactive results; / = no result shown. Unless noted, no stated cut-off is given here; in the data, active means inhibition above about 30%; inactive means the rest.
SMILES,Ecoli tolC,E coli WT exp,PostGolgi yeast,PostGolgi ctrl,Cav32 inh
CCOC(=O)N1CCN(C(=O)CS(=O)(=O)c2cn(Cc3ccc(F)cc3)c3ccccc23)CC1,10.9,/,/,/,-0.242
O=S(=O)(C=C(c1ccccc1)c1ccccc1)c1ccccc1,/,-4.0,-5.1,35.8*,-0.174
COC(=O)c1ccc(/C=C(\C#N)c2nc3ccccc3s2)cc1,/,4.0,22.9,-1.0,0.0321
C=CCn1c(CSCc2ccc(C)cc2)nnc1SCC(=O)NCc1ccccc1,/,1.0,-4.0,9.6,-3.6*
C[C@@]12CCC=C[C@H]1[C@H](c1ccc(F)c(/C=C/c3ccccc3)c1)N(Cc1ccccc1)C2=O,/,/,/,/,-0.197
O=C(Nc1ccncc1)c1cccc(F)c1,-11.5,5.0,15.7,32.3*,-0.379
O=C(OCCN1C(=O)c2ccccc2C1=O)C1CCN(S(=O)(=O)c2cccs2)CC1,11.1,-6.0,-6.5,15.0,0.135
COC(=O)c1ccc(NC(=O)CN2CCN(c3cccc(Cl)c3)CC2)cc1,75.0*,-13.0,3.3,26.7,-4.64
O=c1[nH]c2ccccc2n1CCC1CCCCC1,/,17.0,1.1,49.5*,-2.19
CCN(CC)c1ccc2cc(C=O)c(=O)oc2c1,/,8.0,4.9,8.3,-9.02*
CCN(CCO)Cc1csc2ccc(Br)cc12,/,13.0,-1.8,3.3,0.242
COCCNC(C(=O)Nc1cc(Cl)cc(Cl)c1)c1ccccc1 (stereo not drawn),/,10.0,1.8,10.4,-5.19*
O=C(CSc1nnc(C2CC2)n1Cc1ccccc1)c1cc2ccccc2o1,7.5,-6.0,-5.6,8.8,-2.85
COC(=O)c1ccc(-n2nnnc2SCC(=O)Nc2ccccc2C(=O)OC)cc1,/,1.0,24.9,36.6*,/
O=c1c2c(ncn1CCO)nc1n2CCC1,/,/,/,/,-0.0509
C=CCn1c(=O)/c(=C/c2cc(OC)c(OC)c(OC)c2)s/c1=C(/C#N)c1nc2ccccc2n1C,1.6,-8.0,1.1,3.2,-3.63
CCN(CC)c1ccc(/C=C(/C#N)c2nc3ccc(C)cc3[nH]2)c(OC(C)C)c1,/,-14.0,-7.0,17.4,-5.47*
Cc1ccccc1C(O)c1ccccn1 (stereo not drawn),/,6.0,-0.7,7.6,0.437
CCSC1=C(C#N)C(c2ccccc2Cl)C(C(=O)c2cccs2)C(O)(C(F)(F)F)N1 (stereo not drawn),/,6.0,8.9,9.2,-9.22*
O=C(Nc1ccc(Cl)c(Cl)c1)N1CC=CCC1,24.4,-6.0,-12.1,8.6,-0.288
COc1cc(NS(=O)(=O)c2cccc3nsnc23)c(C(=O)O)cc1OC,-4.7,4.0,3.5,19.6,-0.195
CCC1CCCCN1S(=O)(=O)c1ccc(C(=O)Nc2nnc(-c3cccs3)o2)cc1 (stereo not drawn),99.4*,8.0,20.3,2.5,-8.51*
CCOc1cc2c3c(c1)C1(Nc4ccccc4S1)C(=O)N3C(C)(C)CC2C (stereo not drawn),/,-5.0,-5.1,37.0*,-4.22*
CCOc1ccccc1NC(=O)C(=O)/C=C(\O)c1cc(OC)ccc1OC,/,14.0,8.3,27.9,-9.6*
CC(C)(C)NC1=CC(=O)OC12CCCCC2,-13.8,-7.0,-13.4,3.6,-0.569
SMILES,Ecoli tolC,E coli WT exp,PostGolgi yeast,PostGolgi ctrl,Cav32 inh
CCCCOc1ccc(-c2nc(=S)[nH][nH]2)cc1,/,5.0,-5.8,12.0,-0.462
COc1ccc(Cn2c(=O)[nH]c3cc(C(=O)N4CCN(Cc5ccccc5)CC4)ccc3c2=O)cc1,20.2,-2.0,-1.7,-3.0,-7.55*
CC1CC(c2ccccc2)n2nc(NC(=O)c3ccco3)nc2N1 (stereo not drawn),-4.2,-4.0,-6.4,-0.5,-1.11
C=CCc1ccc(OCC(O)CN2CCC(Cc3ccccc3)CC2)c(OC)c1 (stereo not drawn),/,18.0,98.0*,62.6*,-4.03*
Cc1ccc(Cn2nnnc2CN2CCC(O)(c3ccccc3F)CC2)cc1,1.8,-1.0,4.7,18.1,0.0112
Cn1c(=O)c2c(nc(SCc3ccccc3)n2Cc2ccc(Cl)cc2)n(C)c1=O,/,/,/,/,-4.39*
CC(=O)Nc1ccc(-n2nnnc2SCC(=O)N2CCN(C(=O)c3ccco3)CC2)cc1,/,7.0,3.2,-6.0,1.22
C[C@@H]1CC[C@@]2(O[C@@H](CCO)C[C@H](O)[C@H]2O)O1,/,/,/,/,-0.209
C=CCc1cccc(CNc2nc3ccccc3n2C(C)C)c1O,-8.1,9.0,-5.0,46.7*,/
CCCc1nc(SCC(=O)N2CCC(Cc3ccccc3)CC2)c2c(=O)n(C)c(=O)n(C)c2n1,75.2*,-17.0,21.8,38.2*,0.739
CC(C)(C)NC(=O)COC(=O)Cc1ccc(Cl)cc1,-2.2,7.0,1.0,-4.6,-0.0864
CC1(C)CC(=O)c2cc(C(=O)NCc3ccco3)c(=O)n(-c3ccccc3)c2C1,5.0,3.0,-4.6,1.1,4.14*
NC(=O)C1(N2CCCCC2)CCN(C(=O)CSc2nc(C(F)(F)F)cc(=O)[nH]2)CC1,-8.0,8.0,2.6,1.4,1.7

# High-throughput results as filed in PubChem BioAssay.
